ChEMBL document CHEMBL4715813, “Allicin-inspired pyridyl disulfides as antimicrobial agents for multidrug-resistant Staphylococcus aureus” (Eur J Med Chem, 2018)
≈ marks a conversion by molar mass, not a printed value. Calls of active or inactive are those of the source. The calls are words filed in the database; no cut-off is given here.

Assays:
Staphylococcus aureus [1] = assay: Antibacterial activity against community acquired methicillin-resistant Staphylococcus aureus BAA 1747 assessed as zone of inhibition by disc diffusion method; format: functional
Staphylococcus aureus [2] = assay: Antibacterial activity against methicillin-susceptible Staphylococcus aureus ATCC 25923 assessed as inhibition of bacterial growth at 1 to 2 times of MIC after 20 hrs; format: functional, organism-based
Staphylococcus aureus [3] = assay: Antibacterial activity against vancomycin-intermediate resistant Staphylococcus aureus Mu50 ATCC 700699 assessed as bacterial growth inhibition by measuring fold increase in MIC between 5 to 7 passages by broth dilution method; format: functional
Staphylococcus aureus [4] = assay: Synergistic antibacterial activity against vancomycin-resistant Staphylococcus aureus HIP14300 assessed as fractional inhibitory concentration index incubated for 20 hrs in presence of vancomycin by checkerboard titration assay; format: functional
Procedure, shortened: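 Checkerboard: VRSA HIP14300 as a 0.5 McFarland suspension diluted 1:100 in CAMHB, inoculated into twofold serial dilutions of disulfide and vancomycin, sealed, 20 h at 37 °C. Growth read by MTT staining with DMSO solubilization. ΣFIC = FIC1h + FICVAN; synergy ≤ 0.5, indifferent >0.5–≤4, antagonism >4.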

Acinetobacter baumannii [5] = assay: Antibacterial activity against multidrug-resistant Acinetobacter baumannii BAA 1605 assessed as zone of inhibition by disc diffusion method; format: functional
Staphylococcus aureus [6] = assay: Antibacterial activity against vancomycin-resistant Staphylococcus aureus HIP11714 assessed as bacterial growth inhibition by measuring fold increase in MIC between 5 to 7 passages by broth dilution method; format: functional
Staphylococcus aureus [7] = assay: Antibacterial activity against hospital acquired methicillin-resistant Staphylococcus aureus ATCC 43300 assessed as zone of inhibition by disc diffusion method; format: functional
Staphylococcus aureus [8] = assay: Antibacterial activity against linezolid-resistant Staphylococcus aureus assessed as bacterial growth inhibition incubated for 20 hrs by broth dilution method; format: functional
Procedure, shortened: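 Broth microdilution: 0.5 McFarland suspension from an overnight culture, diluted 1:100 in cation-adjusted Mueller Hinton broth (CAMHB), given serial dilutions of test agent for 20 h at 37 °C. MIC is the lowest concentration with no visible growth.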

Acinetobacter baumannii [9] = assay: Antibacterial activity against Acinetobacter baumannii ATCC 19606 assessed as zone of inhibition by disc diffusion method; format: functional
Staphylococcus aureus [10] = assay: Bacteriostatic activity against methicillin-susceptible Staphylococcus aureus ATCC 25923 assessed as reduction in colony forming unit at 4 times of MIC measured up to 4 hrs by time kill assay; format: functional, organism-based
Procedure, shortened: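 Time-kill: a 1:100 dilution of 0.5 McFarland S. aureus […] suspension was exposed to 0, 1 and 4× MIC. At 0, 1, 2 and 4 h, samples were serially diluted in PBS and plated on MHA. CFU were counted after 30 h incubation.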

Staphylococcus aureus [11] = assay: Disruption of membrane potential in Staphylococcus aureus after 15 to 30 mins by DiOC2(3) probe based flow cytometric anlaysis; format: functional, organism-based; conditions: time 15-30 min
Procedure, shortened: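 An overnight S. aureus culture was diluted 1:100 in LB, shaken 2 h at 37 °C, then diluted to a final 1:200. Cells were treated with 3–30 μM, DMSO 2% vehicle or CCCP at 37 °C with shaking. At 15 and 30 min, samples were stained 20 min with DiOC2(3). Flow cytometry used ex 488 nm, green 530/30 and red 585/42, reported as red/green ratio (mean ± SEM).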

Staphylococcus aureus [12] = assay: Bacteriostatic activity against methicillin-susceptible Staphylococcus aureus ATCC 25923 assessed as reduction in bacterial metabolism at 0.25 to 1 times of MIC incubated for 1 hr by C12-resazurin dye based fluorescence assay; format: functional, organism-based
Staphylococcus aureus [13] = assay: Antibacterial activity against heterogeneous vancomycin-intermediate Staphylococcus aureus Mu3 ATCC 700698 assessed as inhibition of bacterial growth between 2 and 4 passages at 0.5 times of MIC incubated for 20 hrs by resistant development assay; format: functional, organism-based
Procedure, shortened: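 Serial passage with hVISA Mu3, VISA and VRSA strains grown at 0.5× MIC of agent (± equimolar vancomycin). […] MIC was read visually at each passage.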

Staphylococcus aureus [14] = assay: Antibacterial activity against methicillin-susceptible Staphylococcus aureus ATCC 25923 in presence of 5% v/v serum; format: functional
Staphylococcus aureus [15] = assay: Antibacterial activity against vancomycin-resistant Staphylococcus aureus HIP11714 assessed as zone of inhibition by disc diffusion method; format: functional
Staphylococcus aureus [16] = assay: Bacteriostatic activity against methicillin-susceptible Staphylococcus aureus ATCC 25923 assessed as reduction in glucose metabolism measured at 0.5 hr interval for 15 hrs by phenol red based microplate reader assay; format: functional, organism-based
Procedure, shortened: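 Glucose acidification: an OD600 1.0 suspension of S. aureus […] in HBSS was mixed with phenol red (70 μM stock) and test agent added from a 2 mM stock. Controls were DMSO vehicle and water. OD560 was read every 0.5 h for 15 h at 37 °C.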

MDA-MB-231 = assay: Cytotoxicity against human MDA-MB-231 cells assessed as reduction in cell viability after 72 hrs by MTT assay; format: cell-based; conditions: MDA-MB-231, 72 h
Procedure, shortened: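 MTT viability: MDA-MB-231 and HepG2 cells (kept in DMEM with 10% FBS) were seeded at 5000/well and allowed to adhere overnight. They were exposed to 0.001–100 μM for 72 h, then given MTT 1 mg/mL in PBS pH 7.4 for 2 h. Formazan was dissolved in DMSO and A570 read. IC50 was taken from dose-response curves.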

Escherichia coli = assay: Antibacterial activity against beta-lactam resistant Escherichia coli BAA 2326 assessed as zone of inhibition by disc diffusion method; format: functional
Staphylococcus aureus [17] = assay: Antibacterial activity against heterogeneous vancomycin-intermediate resistant Staphylococcus aureus Mu3 ATCC 700698 assessed as zone of inhibition by disc diffusion method; format: functional
Enterococcus faecalis = assay: Antibacterial activity against vancomycin-susceptible Enterococcus faecalis ATCC 29212 assessed as zone of inhibition by disc diffusion method; format: functional
Staphylococcus aureus [18] = assay: Induction of intracellular oxidant species generation in Staphylococcus aureus ATCC 25923 by DCFH-DA dye based fluorescence assay; format: functional, organism-based
Procedure, shortened: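 OD600 1.5 suspension of S. aureus […] in HBSS given agent (from 2 or 10 mM stock), DMSO or water, then DCFH diacetate from a 100 μM stock in DMSO. Intracellular oxidation read by fluorescence (ex 485, em 535 nm).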

Bacillus anthracis = assay: Antibacterial activity against Bacillus anthracis Sterne 34F2 assessed as zone of inhibition by disc diffusion method; format: functional
Staphylococcus aureus [19] = assay: Ratio of MBC to MIC against heterogeneous vancomycin-intermediate Staphylococcus aureus Mu3 ATCC 700698; format: functional
Procedure, shortened: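 For MBC, 5 μL from each well was spotted on agar and incubated overnight; MBC is the lowest concentration with no visible growth. Ratio taken as MBC over MIC.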

Klebsiella pneumoniae = assay: Antibacterial activity against multidrug-resistant Klebsiella pneumoniae ATCC 700603 assessed as zone of inhibition by disc diffusion method; format: functional
Staphylococcus aureus [20] = assay: Induction of intracellular oxidant species generation in Staphylococcus aureus ATCC 25923 after 1 hr by colorimetric based NBT assay; format: functional, organism-based
Procedure, shortened: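 Cells at OD600 1.5 in HBSS mixed with 1 mg/mL aqueous NBT and agent (added from 2 mM stock) or DMSO/water, shaken for 1 h at 37 °C. Stopped with 0.1 M HCl and centrifuged; pellet formazan solubilized in DMSO/KOH/HBSS and read at OD560.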

Compound: CCCCCCCCSSc1ccccn1
- diameter of the inhibition zone (DIZ) (Staphylococcus aureus [1]): 30 mm
- Activity (Staphylococcus aureus [2]): Active
- fold change (FC) (Staphylococcus aureus [3]): >2
- FIC (Staphylococcus aureus [4]): <=0.5
- diameter of the inhibition zone (DIZ) (Acinetobacter baumannii [5]): 0 mm
- fold change (FC) (Staphylococcus aureus [6]): >2
- diameter of the inhibition zone (DIZ) (Staphylococcus aureus [7]): 38 mm
- MIC (Staphylococcus aureus [8]): 25 µM (≈ 6.39 µg/mL)
- diameter of the inhibition zone (DIZ) (Acinetobacter baumannii [9]): 0 mm
- Activity (Staphylococcus aureus [10]): Active
- Activity (Staphylococcus aureus [11]): Dose-dependent effect
- Activity (Staphylococcus aureus [12]): Active
- Activity (Staphylococcus aureus [13]): Active
- MIC (Staphylococcus aureus [14]): 25 µM
- diameter of the inhibition zone (DIZ) (Staphylococcus aureus [15]): 38 mm
- Activity (Staphylococcus aureus [16]): Active
- IC50 (MDA-MB-231): 74.9 µM
- diameter of the inhibition zone (DIZ) (Escherichia coli): 0 mm
- diameter of the inhibition zone (DIZ) (Staphylococcus aureus [17]): 37 mm
- diameter of the inhibition zone (DIZ) (Enterococcus faecalis): 12 mm
- Activity (Staphylococcus aureus [18]): Active
- diameter of the inhibition zone (DIZ) (Bacillus anthracis): 48 mm
- Ratio (Staphylococcus aureus [19]): >4
- diameter of the inhibition zone (DIZ) (Klebsiella pneumoniae): 0 mm
- Activity (Staphylococcus aureus [20]): Active
